Assay outcomes: PubChem BioAssay, Johns Hopkins Ion Channel Center
MrgX1 agonist = activates human MrgX1 receptor signaling | AID 588627 | MrgX1-HEK293 cells, Fluo-4 calcium fluorescence, agonist mode; active compounds read high | 0.44% of 310,000 active | Q96LB2 | B-score at 10 µM;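 active means calcium response B-score plate-corrected fluorescence ratio at least 3 library SD, with starting fluorescence B-score inside 5 SD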
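Assay system: MrgX1-expressing HEK293 cells / Amount: fifteen thousand cells per well / Doses: test compound in the initial addition of three / Timing: cells plated overnight, dye loaded 0.5 h 37 °C, 0.5 h room temperature / Technique: kinetic calcium dye fluorescence, Fluo-4 NW / Control set: positive and negative controls per plate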
MrgX1 antagonist = human MrgX1 receptor antagonism, primary screen. B-score at 10 µM. 1.3% of 310,000 active. MRGX1-HEK293 calcium flux, Fluo-4, BAM8-22 antagonism; active compounds read low. Q96LB2;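 active means calcium-response B-score plate-corrected more than 3 library SD below zero, starting fluorescence within 5 deviations, no agonist response on first addition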;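 further: peak minus trough fluorescence over baseline after final BAM8-22 challenge near maximal dose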
Kir21 block = Kir2.1 (mouse) channel inhibition. P35561. HEK293-Kir2.1, FluxOR thallium flux fluorescence; active compounds read low. B-score at 10 µM. 0.85% of 310,000 active. AID 1672;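 active means fluorescence ratio B-score at or below minus 3 SD of library scores, with starting-brightness B-score within 2 SD, cut at about -4.2 in these data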;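 further: channel flux triggered by added potassium and thallium sulfate stimulus; B-score of peak minus minimum fluorescence over baseline after thallium stimulus; more negative B-score means stronger Kir2.1 block with less thallium influx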
Target sequence (P35561 whole entry, looked up): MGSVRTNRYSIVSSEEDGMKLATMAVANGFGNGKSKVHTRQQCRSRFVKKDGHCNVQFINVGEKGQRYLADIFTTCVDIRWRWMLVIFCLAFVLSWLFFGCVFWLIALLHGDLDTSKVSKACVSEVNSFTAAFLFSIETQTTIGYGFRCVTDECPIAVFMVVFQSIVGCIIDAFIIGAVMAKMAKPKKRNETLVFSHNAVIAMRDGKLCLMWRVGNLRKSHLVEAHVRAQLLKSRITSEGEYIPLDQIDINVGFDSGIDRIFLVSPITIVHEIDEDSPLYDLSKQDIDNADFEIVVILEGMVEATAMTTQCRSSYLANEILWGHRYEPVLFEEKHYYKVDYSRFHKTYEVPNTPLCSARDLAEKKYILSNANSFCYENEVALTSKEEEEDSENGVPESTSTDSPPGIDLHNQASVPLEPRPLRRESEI
RGS4 pot = potentiators or activators of RGS4; HEK293 M3R/inducible RGS4, carbachol calcium flux Fluo4; active compounds read low; AID 463111; 0.92% of 310,000 active; B-score at 10 µM;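 active means B-score of the integrated calcium signal more than 4 SD below the library mean, with starting fluorescence not abnormally high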;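 further: negative B-score means reduced calcium response which marks RGS4 activation or potentiation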
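Material: Inducible-RGS4 HEK293 cells carrying M3 receptor; also added: carbachol at ECmax as muscarinic agonist stimulus; incubation: compound preincubation 20 min at room temperature before agonist; signal: Fluo4-AM (2 µM) calcium-flux fluorescence, kinetic read; measure: integrated calcium ratio converted to B score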
MrgX1 allo act = human MrgX1 positive allosteric modulation, primary screen. Q96LB2. MrgX1-HEK293, Fluo-4 calcium flux, FDSS; active compounds read high. B-score at 10 µM. 0.63% of 310,000 active. AID 588675;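 active means plate-corrected calcium response at least 3 library SD above typical, normal starting fluorescence, not activating the receptor alone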;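 further: compound read alongside a low EC10 to EC30 dose of BAM8-22 agonist; peak minus trough fluorescence over baseline measured at the second addition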
RGS4 block = human RGS4 inhibition; 0.45% of 310,000 active; P49798; B-score at 10 µM; HEK293 M3R/RGS4 inducible, Fluo-4 calcium flux; active compounds read high; triggered by carbachol at its EC20; AID 463165;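 active means B-score, a plate-corrected calcium signal, over three deviations above library mean, with baseline fluorescence within five deviations of library mean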;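 further: RGS4 expression induced by doxycycline in cells with stable M3 receptor; B-score is computed from the integrated fluorescence ratio over baseline after carbachol; higher B-score means a larger calcium signal and so more RGS4 inhibition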
Target sequence (P49798 whole entry, looked up): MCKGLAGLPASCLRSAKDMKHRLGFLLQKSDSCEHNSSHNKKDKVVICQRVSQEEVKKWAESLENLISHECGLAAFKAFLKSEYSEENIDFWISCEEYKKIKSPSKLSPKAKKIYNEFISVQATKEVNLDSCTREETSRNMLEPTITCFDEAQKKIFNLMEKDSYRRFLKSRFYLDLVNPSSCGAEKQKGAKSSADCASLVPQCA
* marks the source's active call; other numbers are inactive results; i = inactive; / = no result given. Shown are actives, neighbours in structure and some others; about 4.1% of the full set was active somewhere.

SMILES	MrgX1 agonist	MrgX1 antagonist	Kir21 block	RGS4 pot	MrgX1 allo act	RGS4 block
Cc1ccc(C)c(N(C(=O)Cn2nnc(-c3cccs3)n2)C(C(=O)NC2CC2)c2ccc(C)o2)c1 (centres undefined)	i	i	0.33	i	i	i
COC(=O)c1sccc1NC(=O)c1cc(-c2cc(C)ccc2C)nc2ccccc12	i	i	0.02	i	i	i
O=C(CCCn1c(=S)[nH]c2ccccc2c1=O)NCCSCc1ccccc1	i	i	0.05	i	i	i
CCCOC(=O)c1c(-c2ccc(OC)cc2)oc2ccc(-c3ccc(OC)nc3)cc12	i	-8.3*	-0.01	i	i	i
CCOC(=O)c1ccc(Cl)c(NC(=O)c2ccc(-c3ccccc3)cc2)c1	i	i	-0.93	i	i	i
CC1CCN(C(=O)CCCOc2cc(=O)n(C)c3ccccc23)CC1	i	i	-0.68	i	i	i
O=C1/C(=C/c2cccs2)CCC/C1=C\c1cccs1	i	i	0.02	i	i	i
Cc1onc(-c2ccccc2Cl)c1C(=O)NC(C)c1ccccc1 (centres undefined)	i	i	-2.1	i	i	i
O=C1CN(C(=O)CCCc2c[nH]c3ccccc23)c2ccccc2N1	i	i	-5.7*	i	i	i
c1ccc(COc2ccc(OCCCCN3CCCCC3)cc2)cc1	i	i	-4.7*	-10*	i	i
N#C/C(=C\c1c(F)cccc1Cl)C(=O)NC1CC1	i	i	-0.38	i	i	i
O=C(N/N=C/c1cccc2nccnc12)c1ccncc1	i	i	2.1	-8.3*	i	i
C=C(C(=O)c1ccccc1)C(c1ccccc1)C(C)C(=O)c1ccccc1 (centres undefined)	i	i	-4.4*	i	i	i
C#CCN1C(=O)S/C(=C/C=C/c2ccc(N(C)C)cc2)C1=O	i	-5.3*	/	/	i	/
NCCCCCc1nnc(SCc2ccc(Cl)c(Cl)c2)o1	i	i	-0.89	-7.1*	i	i
O=C(CCCOc1ccc(Cl)cc1Cl)Nc1ccccc1C(=O)O	i	i	0.37	i	i	i
CCOc1cc(C#N)c(NC(=O)c2cccnc2)cc1OCC	i	i	0.4	i	i	i
Cc1cccc(OCC(O)Cn2c(N3CCCCC3)nc3c2c(=O)n(C)c(=O)n3C)c1 (centres undefined)	i	i	0.99	i	7.2*	i
Cc1ccc(C(=O)C(C)OC(=O)Cc2c[nH]c3ccccc23)cc1 (centres undefined)	i	i	-5.2*	i	i	i
COc1ccc(C(=O)/C=C2/C(=O)Nc3ccccc32)cc1OC	i	i	0.25	i	i	12*
Cc1oc2c(c1C(=O)Nc1cccc3ccccc13)CCCC2	i	i	-2.2	i	i	i
O=Cc1ccc(N2CCCC2)c([N+](=O)[O-])c1	i	i	1	i	i	i
C/C(CC(=O)Nc1cccc(C(F)(F)F)c1)=N/NC(=O)C(=O)NCCO	i	i	0.93	i	i	i
Cn1c(=O)c2c(nc(CN3CCc4ccccc4C3)n2CC(=O)c2ccccc2)n(C)c1=O	i	i	0.51	i	i	i
Cc1ccc[n+](CC(=O)c2cc3ccccc3oc2=O)c1	i	i	-0.22	-9.9*	i	i
SMILES	MrgX1 agonist	MrgX1 antagonist	Kir21 block	RGS4 pot	MrgX1 allo act	RGS4 block
CC(=O)NC(NC(=S)Nc1ccc(C)cc1C)C(Cl)(Cl)Cl (centres undefined)	i	i	0.7	i	i	i
CC1(C)C(=O)OC(/C=C/c2cccc([N+](=O)[O-])c2)C(C)(C)C1=O (centres undefined)	i	i	0.36	i	i	i
O=C(Nc1nccs1)c1ccc(S(=O)(=O)c2ccccc2)cc1	i	i	-0.06	i	i	i
Oc1ccccc1-c1nc(NCC2CCCO2)c2ccccc2n1 (centres undefined)	i	i	0.46	-8.4*	i	i
N#Cc1ccsc1NC(=O)CN1C(=O)NC2(CCCC2)C1=O	i	i	0.13	i	i	i
CCC(C)(C)n1nnnc1CN(Cc1ccc(Cl)cc1)Cc1ccco1	i	i	-5.1*	i	i	i
CC(C)(CNC(=O)c1ccc(-c2cccc(C(F)(F)F)c2)o1)N1CCOCC1	i	i	-0.69	i	i	i
O=C1NC(=S)N/C1=C/c1cccc([N+](=O)[O-])c1	i	i	0.04	i	i	i
CCC[C@@H](CNC)NC[C@H](Cc1ccccc1)NCCCCc1ccccc1	i	i	-4.5*	i	i	i
Cc1c(N=C2N=C(NC(=O)c3cccs3)c3ccccc32)c(=O)n(-c2ccccc2)n1C	33*	i	0.88	i	i	i
COC(=O)c1cccc(OCC(O)Cn2ccnc2)c1 (centres undefined)	i	i	-2.2	i	i	i
COc1ccc(CCNC(=O)CSc2ccc3ccccc3c2)cc1OC	i	i	-6.9*	i	i	i
CCOc1ccccc1CNS(=O)(=O)c1ccc2[nH]c(=O)sc2c1	i	i	-5.2*	i	i	i
CCCCCCN(C(=O)CCCCCN1C(=O)NC(c2ccc(-c3ccccc3)cc2)C(C(=O)OCc2ccccc2)=C1C)C(C)C(=O)NCCCC (centres undefined)	i	-4.6*	0.85	i	i	i
CCO[C@H]1OC(C(=O)Nc2ccccc2)=C[C@@H](c2ccc(C(F)(F)F)cc2)[C@@H]1CCCO	i	i	-0.3	i	i	i
N#C/C(=N\Nc1ccccc1F)c1nc(-c2ccccc2)cs1	i	i	-0.02	i	i	i
Cc1cc(Nc2ncc(Cl)cc2Cl)n(-c2ccccc2C)n1	i	i	-4.8*	i	i	i
Cc1cccc(NC2=C(NC(=O)c3ccccc3)C(=O)c3ccccc3C2=O)c1	i	i	-0.86	i	10*	i
CCOc1ccc(C(=O)C(CCC(CN(C)C)C(=O)c2ccc(OCC)cc2)CN(C)C)cc1 (centres undefined)	/	/	-0.67	-8*	/	i
CN(CCn1ccnc1)C(=O)CC1C(=O)NCCN1Cc1ccccc1C(F)(F)F (centres undefined)	i	i	0.02	i	i	i
COc1ccc(CCN2CCC(Nc3nc4ccccc4n3Cc3ccc(F)cc3)CC2)cc1	i	i	-6.8*	i	i	i
